Published values pooled from the literature.
Compare with care: the assays were run in different laboratories.
Target: Calcium/calmodulin-dependent protein kinase type II subunit delta (CAMK2D, Homo sapiens, UniProt Q13557)

| SMILES | assay | conditions | remaining binding [%] |
| --- | --- | --- | --- |
| N[C@@H]1CCN(c2nccc(-c3cnn4ncccc34)n2)C1 | binding | 1 µM | 100 |
| O=C(c1ccc(Nc2ncc(Cl)c(-c3ccc(Cl)s3)n2)cc1)N1CCC(N2CCCC2)CC1 | binding, competition with immobilised ligand | 1 µM | 75 |
| CC1CCCN1c1nccc(-c2cnn3ncccc23)n1 (stereo not shown) | binding | 1 µM | 100 |
| C[C@H](c1cccc(C#N)c1)n1cc(Cl)cc(C(N)=O)c1=N | cell-free assay, competition with immobilised ligand | 1 µM | 100 |
| O=C(Nc1c[nH]nc1C(=O)NC1CCNCC1)c1cc(F)cc(F)c1 | binding, competition with immobilised ligand | 1 µM | 100 |
| F[C@@H]1CCN(c2nccc(-c3cnn4ncccc34)n2)C1 | binding | 1 µM | 100 |
| COc1cc(-c2cn(C3CCc4ccccc4N(CC(F)(F)F)C3=O)nn2)ccc1-n1ccc(C)n1 (stereo not shown) | cell-free assay, competition with immobilised ligand | 1 µM | 100 |
| c1cncc(-c2cccc(Nc3nccc(NC4CCCCC4)n3)c2)c1 | binding, competition with immobilised ligand | 10 µM | 92 |
| CN(c1ccnc(CNc2nc(Nc3ccc4c(c3)CC(=O)N4)ncc2C(F)(F)F)n1)S(C)(=O)=O | cell-free assay, competition with immobilised ligand | 1 µM | 100 |
| CN(c1nccc(-c2cnn3ncccc23)n1)C1CC1 | binding | 1 µM | 100 |
| C=CC(=O)N1CCC(C(=O)NCC(=O)N2CCN(c3nc(-c4cnc(N)nc4C(F)F)nc(N4CCOCC4)n3)CC2)CC1 | binding, competition with immobilised ligand | 1 µM | 100 |
| CCS(=O)(=O)c1cc2cc(C[C@@](O)(CC(C)(C)c3ccc(F)cc3C(N)=O)C(F)(F)F)[nH]c2cn1 | cell-free assay, competition with immobilised ligand | 1 µM | 81 |
| O=C(NCCCN1CCOCC1)c1ccc(Nc2nccc(-c3cc4ccccc4s3)n2)cc1 | binding, competition with immobilised ligand | 1 µM | 86 |
| C[C@H]1CCN(c2nccc(-c3cnn4ncccc34)n2)C1 | binding | 1 µM | 94 |
| CS(=O)(=O)c1cc(C2(NC(=O)c3cncc4c3cnn4-c3ccc(F)cc3)CC2)ccn1 | cell-free assay, competition with immobilised ligand | 1 µM | 76 |
| COc1cnc(Nc2cccc(S(N)(=O)=O)c2)nc1N1CCN(c2ccccc2)CC1 | binding, competition with immobilised ligand | 1 µM | 92 |
| CNC(=O)c1ccc(Nc2ncc(C(F)(F)F)c(NCc3nccnc3N(C)S(C)(=O)=O)n2)cc1 | cell-free assay, competition with immobilised ligand | 0.1 µM | 83 |
| Cc1cnc(Nc2ccc(C(=O)N3CCC(N4CCCC4)CC3)cc2)nc1-c1cc2ccccc2s1 | binding, competition with immobilised ligand | 1 µM | 73 |
| COc1ccnn2ncc(-c3ccnc(N(C)C)n3)c12 | binding | 1 µM | 81 |
| CNC(=O)Nc1ccc2c(c1)CC[C@@]21OC(=O)N(CC(=O)N(Cc2ccc(F)cc2)[C@@H](C)C(F)(F)F)C1=O | cell-free assay, competition with immobilised ligand | 1 µM | 91 |
| c1cnn2ncc(-c3ccnc(N4CCC45COC5)n3)c2c1 | binding | 1 µM | 83 |
| CCN1CCN(Cc2ccc(C(=O)Nc3ccc(C)c(Oc4ccc5c(c4)CC(=O)N5)c3)cc2C(F)(F)F)CC1 | binding, competition with immobilised ligand | 1 µM | 100 |
